Assay results taken from ChEMBL document CHEMBL1138009, “3-[3-Fluoro-5-(5-pyridin-2-yl-2H-tetrazol-2-yl)phenyl]-4-methylpyridine: a highly potent and orally bioavailable metabotropic glutamate subtype 5 (mGlu5) receptor antagonist” (Bioorg Med Chem Lett, 2004).

Key:
[1] = target: T1, Metabotropic glutamate receptor 5 (Rattus norvegicus, UniProt P31424); experiment: Binding affinity towards Metabotropic glutamate receptor was determined by displacing [3H]3-methoxy-5-(pyridin-2-ylethynyl)pyridine from rat cortical membranes
T1 sequence (P31424 whole entry): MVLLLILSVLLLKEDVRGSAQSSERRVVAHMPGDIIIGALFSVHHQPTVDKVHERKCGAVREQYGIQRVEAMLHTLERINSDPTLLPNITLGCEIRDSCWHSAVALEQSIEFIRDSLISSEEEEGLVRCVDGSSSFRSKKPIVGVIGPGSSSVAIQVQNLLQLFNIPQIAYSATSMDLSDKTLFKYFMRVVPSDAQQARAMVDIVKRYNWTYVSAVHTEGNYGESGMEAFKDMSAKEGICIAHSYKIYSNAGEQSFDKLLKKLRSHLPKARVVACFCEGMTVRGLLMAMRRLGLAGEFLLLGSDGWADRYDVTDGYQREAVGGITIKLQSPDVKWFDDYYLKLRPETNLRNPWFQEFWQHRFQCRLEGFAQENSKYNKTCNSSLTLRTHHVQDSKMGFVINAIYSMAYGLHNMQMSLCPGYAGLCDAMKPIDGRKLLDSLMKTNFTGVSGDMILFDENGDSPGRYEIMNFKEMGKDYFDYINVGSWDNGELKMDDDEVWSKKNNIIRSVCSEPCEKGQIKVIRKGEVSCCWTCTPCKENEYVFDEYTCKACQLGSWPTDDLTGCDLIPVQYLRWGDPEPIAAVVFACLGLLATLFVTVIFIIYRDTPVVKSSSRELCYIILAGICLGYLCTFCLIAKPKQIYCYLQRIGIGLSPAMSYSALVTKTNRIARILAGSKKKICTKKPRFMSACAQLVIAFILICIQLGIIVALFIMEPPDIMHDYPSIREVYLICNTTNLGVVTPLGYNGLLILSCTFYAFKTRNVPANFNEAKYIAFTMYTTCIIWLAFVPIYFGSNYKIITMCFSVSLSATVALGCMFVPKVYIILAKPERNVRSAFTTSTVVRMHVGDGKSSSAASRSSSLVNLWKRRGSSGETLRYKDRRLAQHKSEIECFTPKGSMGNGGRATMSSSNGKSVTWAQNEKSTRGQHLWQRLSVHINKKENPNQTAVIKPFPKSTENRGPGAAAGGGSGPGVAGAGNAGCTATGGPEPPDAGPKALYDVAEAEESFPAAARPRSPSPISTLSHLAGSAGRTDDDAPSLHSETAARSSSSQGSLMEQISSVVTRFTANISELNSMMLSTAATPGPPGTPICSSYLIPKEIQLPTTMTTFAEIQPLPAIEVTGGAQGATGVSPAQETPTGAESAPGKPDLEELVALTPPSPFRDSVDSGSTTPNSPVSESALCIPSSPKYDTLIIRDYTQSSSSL
In short: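 Radioligand displacement of [3H]-3-methoxy-5-(pyridin-2-ylethynyl)pyridine from rat cortical membranes by test compounds; n = 2–4, SD ≈ ±25%.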

[2] = target: T1, Metabotropic glutamate receptor 5; experiment: Antagonistic activity against Metabotropic glutamate receptor 5 in [Ca2+] flux assay using glutamate (10 uM) as agonist; type: functional
In short: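 Cell-based high-throughput functional assay; glutamate 10 μM as agonist; antagonism read as change in cytosolic Ca2+ by fluorescence detection; n = 2–4, SD ≈ ±25%.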

[3] = Plasma clearance i.v. dosing at 2 mg/kg of 50% PEG400/H 20, po dosing at 10 mg/kg; type: ADME, organism-based; settings: rat, iv, read-out: Clp
[4] = Oral bioavailability i.v. dosing at 2 mg/kg of 50% PEG400/H 20, po dosing at 10 mg/kg; type: ADME, organism-based; settings: rat, in vivo
[5] = Half life i.v. dosing at 2 mg/kg of 50% PEG400/H 20, po dosing at 10 mg/kg; type: ADME, organism-based; settings: rat, in vivo
[6] = Maximum concentration i.v. dosing at 2 mg/kg of 50% PEG400/H 20, po dosing at 10 mg/kg; type: ADME, organism-based; settings: rat, in vivo
[7] = target: Metabotropic glutamate receptor 5 (Rattus norvegicus) (UniProt P31424); experiment: Effective dose against rat Metabotropic glutamate receptor 5 occupancy after i.p. dosing at 10 mg/kg of 50% PEG400/H 20; type: functional, organism-based; parameters: dose 10 mg/kg
Sequence of Metabotropic glutamate receptor 5 (Rattus norvegicus) (P31424 21-1203 limits assumed): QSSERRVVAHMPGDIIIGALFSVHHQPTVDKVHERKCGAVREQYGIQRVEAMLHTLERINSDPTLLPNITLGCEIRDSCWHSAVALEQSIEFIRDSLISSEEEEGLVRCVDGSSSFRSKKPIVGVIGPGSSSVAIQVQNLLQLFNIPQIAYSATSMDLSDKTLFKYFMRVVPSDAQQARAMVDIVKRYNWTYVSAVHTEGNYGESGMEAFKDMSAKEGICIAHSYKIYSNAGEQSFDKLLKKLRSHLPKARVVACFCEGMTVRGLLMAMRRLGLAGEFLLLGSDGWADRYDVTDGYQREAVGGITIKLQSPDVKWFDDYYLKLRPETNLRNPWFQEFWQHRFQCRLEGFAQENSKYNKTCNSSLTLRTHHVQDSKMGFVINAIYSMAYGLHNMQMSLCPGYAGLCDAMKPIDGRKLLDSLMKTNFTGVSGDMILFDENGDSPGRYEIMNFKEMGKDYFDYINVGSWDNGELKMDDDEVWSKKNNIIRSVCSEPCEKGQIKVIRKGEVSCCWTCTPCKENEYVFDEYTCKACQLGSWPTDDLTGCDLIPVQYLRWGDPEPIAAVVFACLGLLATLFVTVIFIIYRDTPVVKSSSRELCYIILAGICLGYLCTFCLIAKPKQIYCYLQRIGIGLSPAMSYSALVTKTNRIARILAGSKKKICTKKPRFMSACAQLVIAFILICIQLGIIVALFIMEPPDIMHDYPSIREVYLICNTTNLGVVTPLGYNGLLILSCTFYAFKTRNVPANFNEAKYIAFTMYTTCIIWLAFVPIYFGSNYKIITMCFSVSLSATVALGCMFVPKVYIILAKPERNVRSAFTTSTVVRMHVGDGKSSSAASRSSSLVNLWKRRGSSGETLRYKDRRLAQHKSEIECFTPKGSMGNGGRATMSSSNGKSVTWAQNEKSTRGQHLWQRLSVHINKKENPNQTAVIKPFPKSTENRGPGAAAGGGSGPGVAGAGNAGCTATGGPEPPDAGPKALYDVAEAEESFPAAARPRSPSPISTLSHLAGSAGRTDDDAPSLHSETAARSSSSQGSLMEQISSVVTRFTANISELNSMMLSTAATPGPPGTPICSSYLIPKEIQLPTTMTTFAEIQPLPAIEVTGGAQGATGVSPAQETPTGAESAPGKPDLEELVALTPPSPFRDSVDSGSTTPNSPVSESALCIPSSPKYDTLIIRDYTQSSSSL
In short: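 Rat receptor occupancy: compound given 10 mg/kg intraperitoneally in 50% PEG 400/H2O, occupancy measured at 1 h; hippocampal and plasma levels also determined at 1 h.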

[8] = Oral bioavailability after i.v. dosing at 2 mg/kg of 50% PEG400/H 20, po dosing at 10 mg/kg; type: ADME, organism-based; settings: rat, in vivo

Ki [1] [nM] | IC50 [2] [nM] | Compound | other results
7 | 8 | Nc1ccccc1-c1cc(F)cc(-n2nnc(-c3ccccn3)n2)c1 | 
23 | 120 | Cc1ccccc1-c1cc(F)cc(-n2nnc(-c3ccccn3)n2)c1 | 
95 | 39 | Fc1cc(-c2ccccn2)cc(-n2nnc(-c3ccccn3)n2)c1 | 
33 | 63 | Cc1cnccc1-c1cc(F)cc(-n2nnc(-c3ccccn3)n2)c1 | 
 | 1470 | Cc1cccc(-c2cc(F)cc(-n3nnc(-c4ccccn4)n3)c2)c1 | 
2 | 5 | Cc1ccncc1-c1cc(F)cc(-n2nnc(-c3ccccn3)n2)c1 | clearance [3]: 39 mL/min/kg; bioavailability [4]: 12%; half-life [5]: 1.6 h; Cmax [6]: 900 nM; Occupancy [7]: 95
24 | 31 | Cc1cccnc1-c1cc(F)cc(-n2nnc(-c3ccccn3)n2)c1 | 
272 | 499 | Cc1cncc(-c2cc(F)cc(-n3nnc(-c4ccccn4)n3)c2)c1 | 
575 | 956 | Fc1cc(-c2ccncc2)cc(-n2nnc(-c3ccccn3)n2)c1 | 
36 | 57 | Cc1ccc(-c2cc(F)cc(-n3nnc(-c4ccccn4)n3)c2)cn1 | 
4 | 6 | N#Cc1ccccc1-c1cc(F)cc(-n2nnc(-c3ccccn3)n2)c1 | 
20 | 108 | Nc1ccncc1-c1cc(F)cc(-n2nnc(-c3ccccn3)n2)c1 | 
 | > 3000 | Cc1ccc(-c2cc(F)cc(-n3nnc(-c4ccccn4)n3)c2)cc1 | 
14 | 4 | N#Cc1cc(F)cc(-n2nnc(-c3ccccn3)n2)c1 | bioavailability [8]: 26%; clearance [3]: 17 mL/min/kg; T1/2 [5]: 2.9 h
45 | 41 | Cc1ncccc1-c1cc(F)cc(-n2nnc(-c3ccccn3)n2)c1 | 
53 | 247 | Fc1cc(-c2ccccc2)cc(-n2nnc(-c3ccccn3)n2)c1 | 
12 | 253 | N#Cc1cccc(-c2cc(F)cc(-n3nnc(-c4ccccn4)n3)c2)c1 | 
31 | 19 | Nc1cccnc1-c1cc(F)cc(-n2nnc(-c3ccccn3)n2)c1 | 
37 | 12 | Fc1cc(-c2cccnc2)cc(-n2nnc(-c3ccccn3)n2)c1 | 
